In ChEMBL document CHEMBL1275242, “Antifungal susceptibility profile of human-pathogenic species of Lichtheimia” (2010):
Values after ≈ are worked out from the molar mass of the structure shown. Numbered stars: 1 amine (or outer) side, 2 acyl side, 3 side chain; on linkers, the order of the positions; unused ones are H or OH. Bridge positions count the residues as written; N and C are the ends. Square brackets hold non-standard residues; d marks the D form. Peptide text beside a SMILES is read from it. * marks the point of attachment. hTyr(3S-OH,4S-OH,3'-OSO3H) = N[C@H](C(=O)O)[C@H](O)[C@@H](O)c1ccc(O)c(OS(=O)(=O)O)c1; pTerphenylCO(4''-OnC5H11) = CCCCCOc1ccc(-c2ccc(-c3ccc(C(=O)*)cc3)cc2)cc1; Orn(4R-OH,5R-OH) = O=C([C@H](C[C@@H](O)[C@@H](O)N[*:3])N[*:1])[*:2]; hTyr(3S-OH,4S-OH) = N[C@H](C(=O)O)[C@H](O)[C@@H](O)c1ccc(O)cc1; Pro(3S-OH,4S-Me) = C[C@H]1CN[C@H](C(=O)O)[C@H]1O; X1 = CCCCCOc1ccc(-c2cc(-c3ccc(C(=O)*)cc3)no2)cc1; Gln(3R-OH) = NC(=O)C[C@@H](O)[C@H](N)C(=O)O; Hyp = O=C(O)[C@@H]1C[C@@H](O)CN1

Legend:
Assay type in all cases: functional
[1] = Antifungal activity against Lichtheimia ornata clinical isolate after 24 hrs by EUCAST method
Method in brief: (§1)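 EUCAST broth microdilution, with spore inoculum counted in a hematocytometer. Final drug concentrations were 16 to 0.03 or 8 to 0.015 mg/liter depending on agent. Plates were incubated at 35°C in humid air and read visually with a mirror at 24 and 48 h. Endpoint was complete visual growth inhibition, except for echinocandins, where it was MEC (altered hyphal morphology versus growth control). Aspergillus QC strains were included.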

[2] = Antifungal activity against Lichtheimia ramosa clinical isolate after 48 hrs by EUCAST method; method in brief: as §1
[3] = Antifungal activity against Lichtheimia ramosa clinical isolate after 24 hrs by EUCAST method; method in brief: as §1
Lichtheimia corymbifera [4] = test: Antifungal activity against Lichtheimia corymbifera clinical isolate after 48 hrs by EUCAST method; method in brief: as §1
Lichtheimia corymbifera [5] = test: Antifungal activity against Lichtheimia corymbifera clinical isolate after 24 hrs by EUCAST method; method in brief: as §1
[6] = Antifungal activity against Lichtheimia ornata clinical isolate after 48 hrs by EUCAST method; method in brief: as §1

SMILES	MIC [1]	MIC [2]	MIC [3]	MIC (Lichtheimia corymbifera [4])	MIC (Lichtheimia corymbifera [5])	MIC [6]
C[C@@H]1[C@H](O)[C@@H](C)/C=C/C=C/C=C/C=C/C=C/C=C/C=C/[C@H](O[C@@H]2O[C@H](C)[C@@H](O)[C@H](N)[C@@H]2O)C[C@@H]2O[C@](O)(C[C@@H](O)C[C@@H](O)[C@H](O)CC[C@@H](O)C[C@@H](O)CC(=O)O[C@H]1C)C[C@H](O)[C@H]2C(=O)O [AMPHOTERICIN B]	0.12 µg/mL (≈ 0.13 µM)	0.14 µg/mL (≈ 0.152 µM)	0.08 µg/mL (≈ 0.0866 µM)	0.14 µg/mL (≈ 0.152 µM)	0.07 µg/mL (≈ 0.0758 µM)	0.12 µg/mL (≈ 0.13 µM)
CCCCCOc1ccc(-c2ccc(-c3ccc(C(=O)N[C@H]4C[C@@H](O)[C@@H](O)NC(=O)[C@@H]5[C@@H](O)[C@@H](C)CN5C(=O)[C@H]([C@@H](C)O)NC(=O)[C@H]([C@H](O)[C@@H](O)c5ccc(O)cc5)NC(=O)[C@@H]5C[C@@H](O)CN5C(=O)[C@H]([C@@H](C)O)NC4=O)cc3)cc2)cc1 [ANIDULAFUNGIN] ({pTerphenylCO(4''-OnC5H11)}-[Orn(4R-OH,5R-OH)]T[Hyp][hTyr(3S-OH,4S-OH)]T[Pro(3S-OH,4S-Me)]; lactam 1-C)	4 µg/mL (≈ 3.51 µM)	5.15 µg/mL (≈ 4.52 µM)	3.58 µg/mL (≈ 3.14 µM)	10.8 µg/mL (≈ 9.48 µM)	1.99 µg/mL (≈ 1.75 µM)	32 µg/mL (≈ 28.1 µM)
CC[C@H](C)C[C@H](C)CCCCCCCCC(=O)N[C@H]1C[C@@H](O)[C@@H](NCCN)NC(=O)[C@@H]2[C@@H](O)CCN2C(=O)[C@H]([C@H](O)CCN)NC(=O)[C@H]([C@H](O)[C@@H](O)c2ccc(O)cc2)NC(=O)[C@@H]2C[C@@H](O)CN2C(=O)[C@H]([C@@H](C)O)NC1=O [CASPOFUNGIN]	32 µg/mL (≈ 29.3 µM)	21.4 µg/mL (≈ 19.6 µM)	11 µg/mL (≈ 10.1 µM)	10 µg/mL (≈ 9.16 µM)	9.27 µg/mL (≈ 8.48 µM)	32 µg/mL (≈ 29.3 µM)
CCC(C)n1ncn(-c2ccc(N3CCN(c4ccc(OCC5COC(Cn6cncn6)(c6ccc(Cl)cc6Cl)O5)cc4)CC3)cc2)c1=O (centres undefined) [ITRACONAZOLE]	0.5 µg/mL (≈ 0.709 µM)	2.38 µg/mL (≈ 3.37 µM)	0.92 µg/mL (≈ 1.3 µM)	1.03 µg/mL (≈ 1.46 µM)	0.62 µg/mL (≈ 0.879 µM)	1 µg/mL (≈ 1.42 µM)
CCCCCOc1ccc(-c2cc(-c3ccc(C(=O)N[C@H]4C[C@@H](O)[C@@H](O)NC(=O)[C@@H]5[C@@H](O)[C@@H](C)CN5C(=O)[C@H]([C@H](O)CC(N)=O)NC(=O)[C@H]([C@H](O)[C@@H](O)c5ccc(O)c(OS(=O)(=O)O)c5)NC(=O)[C@@H]5C[C@@H](O)CN5C(=O)[C@H]([C@@H](C)O)NC4=O)cc3)no2)cc1 [MICAFUNGIN] (X1-[Orn(4R-OH,5R-OH)]T[Hyp][hTyr(3S-OH,4S-OH,3'-OSO3H)][Gln(3R-OH)][Pro(3S-OH,4S-Me)]; lactam 1-C)	32 µg/mL (≈ 25.2 µM)	21.4 µg/mL (≈ 16.8 µM)	6.85 µg/mL (≈ 5.39 µM)	12.6 µg/mL (≈ 9.95 µM)	8.92 µg/mL (≈ 7.02 µM)	32 µg/mL (≈ 25.2 µM)
CC[C@@H]([C@H](C)O)n1ncn(-c2ccc(N3CCN(c4ccc(OC[C@@H]5CO[C@@](Cn6cncn6)(c6ccc(F)cc6F)C5)cc4)CC3)cc2)c1=O [POSACONAZOLE]	0.25 µg/mL (≈ 0.357 µM)	0.69 µg/mL (≈ 0.985 µM)	0.32 µg/mL (≈ 0.457 µM)	0.58 µg/mL (≈ 0.828 µM)	0.37 µg/mL (≈ 0.528 µM)	0.25 µg/mL (≈ 0.357 µM)
C[C@@H](c1nc(-c2ccc(C#N)cc2)cs1)[C@](O)(Cn1cncn1)c1ccc(F)cc1F [RAVUCONAZOLE]	1 µg/mL (≈ 2.29 µM)	3.42 µg/mL (≈ 7.82 µM)	1.44 µg/mL (≈ 3.29 µM)	1.86 µg/mL (≈ 4.25 µM)	1.34 µg/mL (≈ 3.06 µM)	2 µg/mL (≈ 4.57 µM)
CN(C/C=C/C#CC(C)(C)C)Cc1cccc2ccccc12 [TERBINAFINE]	0.25 µg/mL (≈ 0.858 µM)	1 µg/mL (≈ 3.43 µM)	0.56 µg/mL (≈ 1.92 µM)	0.75 µg/mL (≈ 2.57 µM)	0.48 µg/mL (≈ 1.65 µM)	0.5 µg/mL (≈ 1.72 µM)
C[C@@H](c1ncncc1F)[C@](O)(Cn1cncn1)c1ccc(F)cc1F [VORICONAZOLE]	16 µg/mL (≈ 45.8 µM)	15.1 µg/mL (≈ 43.1 µM)	12.6 µg/mL (≈ 36 µM)	11.5 µg/mL (≈ 33 µM)	11.1 µg/mL (≈ 31.8 µM)	16 µg/mL (≈ 45.8 µM)
